Results taken from ChEMBL document CHEMBL1764979, “Nucleoside transport inhibitors: structure-activity relationships for pyrimido[5,4-d]pyrimidine derivatives that potentiate pemetrexed cytotoxicity in the presence of α1-acid glycoprotein” (J Med Chem, 2011).
Active and inactive are the calls of the source. The rule behind the calls is not given here.

Key:
[1] = Chemical stability of the compound; assay type: physicochemical
[2] = Inhibition of ENT-mediated [3H]thymidine incorporation in human COR-L23 cells by liquid scintillation counting; assay type: cell-based; conditions: COR-L23, 2 h
How it was run: (§1)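 Log-phase COR-L23 cells were seeded at 2 × 10^4/well, left overnight, PBS-washed and given serum-free medium with inhibitor. 3H-TdR was added (final 100 nM, 6.2 GBq/mmol) for 2 h at 37 °C. Cells were washed in ice-cold PBS, lysed in 0.5 M NaOH for 30 min, harvested onto glass-fibre filters with TCA/water/MeOH rinses, and scintillation counted. Mean ± SD of three independent experiments.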

COR-L23 [3] = assay: Inhibition of ENT-mediated [3H]thymidine incorporation in human COR-L23 cells at 0.1 uM by liquid scintillation counting; assay type: cell-based; how it was run: as §1
COR-L23 [4] = assay: Inhibition of ENT-mediated [3H]thymidine incorporation in human COR-L23 cells at 1 uM by liquid scintillation counting; assay type: cell-based; how it was run: as §1
COR-L23 [5] = assay: Potentiation of pemetrexed-induced growth inhibitory activity in human COR-L23 cells at 1 uM by SRB assay in presence of thymidine and hypoxanthine; assay type: functional; set-up: scale not given: the % may be the effect or the level left
How it was run: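 COR-L23 cells in RPMI 1640 with 10% FCS were seeded at 1 × 10^3/well and allowed to attach overnight. They were then given pemetrexed 200 nM, ± TdR 1 μM and HPX 10 μM (1% DMSO), ± inhibitor 1 μM, for three doublings, then fixed and read by SRB. % reversal = (growth arrest with pemetrexed + TdR/HPX + inhibitor)/(growth arrest with pemetrexed alone) × 100. Three independent experiments.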

L1210 [6] = assay: Inhibition of ENT-mediated [3H]thymidine incorporation in mouse L1210 cells at 1 uM by liquid scintillation counting; assay type: cell-based; conditions: in the assay text read “transport” for “incorporation”
How it was run: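 3H-TdR transport into murine L1210 leukaemia cells with inhibitor at 1.0 μM, tested with and without AGP (5 mg/mL). Mean and SD of three independent experiments.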

L1210 [7] = conditions: Mus musculus, at 1 µM
[8] = Aqueous solubility of the compound; assay type: physicochemical; conditions: buffer

SMILES | Stability [1] | IC50 [2] [nM] | solubility [8] | inhibition (COR-L23 [3]) [%] | inhibition (COR-L23 [4]) [%] | Activity (COR-L23 [5]) [%] | inhibition (L1210 [6]) | inhibition (L1210 [7])
COC(=O)[C@@H](NC(=O)OC(C)CNc1nc(NCc2ccc(OC)c(OC)c2)c2nc(NCC(C)O)nc(NCc3ccc(OC)c(OC)c3)c2n1)C(C)C (some centres undefined) | Unstable | 7 |  | 79 | 95 |  |  | 
COc1ccc(CNc2nc(NCC(C)OC(=O)Nc3ccccc3)nc3c(NCc4ccc(OC)c(OC)c4)nc(NCC(O)CO)nc23)cc1OC (centres undefined) |  | 10 |  | 69 | 91 | >100 |  | 
CCOC(=O)CNC(=O)OC(C)CNc1nc(NCc2ccc(OC)c(OC)c2)c2nc(NCC(C)OC(=O)NCC(=O)OCC)nc(NCc3ccc(OC)c(OC)c3)c2n1 (centres undefined) | Unstable |  |  |  |  |  | > 90% | 
COc1ccc(CNc2nc(NCC(C)OC(=O)[C@@H](NC(=O)OC(C)(C)C)C(C)C)nc3c(NCc4ccc(OC)c(OC)c4)nc(NCC(C)O)nc23)cc1OC (some centres undefined) |  |  |  |  |  |  |  | inactive
COc1ccc(CNc2nc(NCC(C)OC(=O)[C@@H](N)C(C)C)nc3c(NCc4ccc(OC)c(OC)c4)nc(NCC(C)OC(=O)[C@@H](N)C(C)C)nc23)cc1OC.Cl.Cl (some centres undefined) |  | 70 |  | 59 | 87 | >100 |  | Active
CCOC(=O)[C@H](C)NC(=O)OC(C)CNc1nc(NCc2ccc(OC)c(OC)c2)c2nc(NCC(C)OC(=O)N[C@@H](C)C(=O)OCC)nc(NCc3ccc(OC)c(OC)c3)c2n1 (some centres undefined) | Unstable |  | Insoluble |  |  |  |  | 
COc1ccc(CNc2nc(NCC(C)OC(=O)[C@@H](N)C(C)C)nc3c(NCc4ccc(OC)c(OC)c4)nc(NCC(C)O)nc23)cc1OC.Cl (some centres undefined) |  | 39 |  | 64 | 89 | >100 |  | 
C=CCOc1ccc(CNc2nc(NCC(C)O)nc3c(NCc4ccc(OC)c(OC)c4)nc(NCC(C)O)nc23)cc1OC (centres undefined) |  | 14 |  | 81 | 96 |  |  | 
COc1ccc(CNc2nc(NCC(C)OC(=O)Nc3ccccc3)nc3c(NCc4ccc(OCCN5CCOCC5)c(OC)c4)nc(NCC(C)O)nc23)cc1OC (centres undefined) |  | 22 |  | 80 | 97 | >100 |  | 
CCOC(=O)[C@H](Cc1ccccc1)NC(=O)OC(C)CNc1nc(NCc2ccc(OC)c(OC)c2)c2nc(NCC(C)OC(=O)N[C@@H](Cc3ccccc3)C(=O)OCC)nc(NCc3ccc(OC)c(OC)c3)c2n1 (some centres undefined) | Unstable |  | Insoluble |  |  |  |  | 
OCCN(CCO)c1nc(N2CCCCC2)c2nc(N(CCO)CCO)nc(N3CCCCC3)c2n1 [DIPYRIDAMOLE] |  | 15 |  | 78 | 96 | >100 |  | 
CCOC(=O)CNC(=O)OC(C)CNc1nc(NCc2ccc(OC)c(OC)c2)c2nc(NCC(C)O)nc(NCc3ccc(OC)c(OC)c3)c2n1 (centres undefined) | Unstable | 59 |  | 85 | 94 |  | > 90% | Active
COc1ccc(CNc2nc(NCC(C)OC(=O)CCC(=O)O)nc3c(NCc4ccc(OC)c(OC)c4)nc(NCC(C)O)nc23)cc1OC (centres undefined) |  |  |  |  |  |  |  | Active
COc1ccc(CNc2nc(NCC(C)OC(=O)[C@@H](NC(=O)OC(C)(C)C)C(C)C)nc3c(NCc4ccc(OC)c(OC)c4)nc(NCC(C)OC(=O)[C@@H](NC(=O)OC(C)(C)C)C(C)C)nc23)cc1OC (some centres undefined) |  |  |  |  |  |  |  | inactive
CCOC(=O)[C@H](C)NC(=O)OC(C)CNc1nc(NCc2ccc(OC)c(OC)c2)c2nc(NCC(C)O)nc(NCc3ccc(OC)c(OC)c3)c2n1 (some centres undefined) | Unstable | 435 |  | 39 | 68 |  |  | 
COc1ccc(CNc2nc(NCC(C)O)nc3c(NCc4ccc(OC)c(OC)c4)nc(NCC(C)O)nc23)cc1OC (centres undefined) | Stable | 26 |  | 66 | 90 | >100 | > 90% | Active
COc1ccc(CNc2nc(NC[C@H](C)O)nc3c(NCc4ccc(OC)c(OC)c4)nc(NC[C@H](C)O)nc23)cc1OC |  | 31 |  | 68 | 93 |  |  | 
CCOC(=O)[C@H](Cc1ccccc1)NC(=O)OC(C)CNc1nc(NCc2ccc(OC)c(OC)c2)c2nc(NCC(C)O)nc(NCc3ccc(OC)c(OC)c3)c2n1 (some centres undefined) | Unstable |  |  |  |  |  |  | 
COc1ccc(CNc2nc(NCC(C)OC(=O)CCC(=O)O)nc3c(NCc4ccc(OC)c(OC)c4)nc(NCC(C)OC(=O)CCC(=O)O)nc23)cc1OC (centres undefined) |  |  |  |  |  |  |  | inactive

The next lines start with results.

Stability [1] | IC50 [2] [nM] | solubility [8] | SMILES | inhibition (COR-L23 [3]) [%] | inhibition (COR-L23 [4]) [%] | Activity (COR-L23 [5]) [%] | inhibition (L1210 [6]) | inhibition (L1210 [7])
Stable | 4 |  | COc1ccc(NC(=O)OC(C)CNc2nc(NCc3ccc(OC)c(OC)c3)c3nc(NCC(C)O)nc(NCc4ccc(OC)c(OC)c4)c3n2)cc1 (centres undefined) | 84 | 98 | >100 |  | 
Stable | 60 |  | COc1ccc(CNc2nc(NCC(C)OC(=O)Nc3ccc([N+](=O)[O-])cc3)nc3c(NCc4ccc(OC)c(OC)c4)nc(NCC(C)O)nc23)cc1OC (centres undefined) | 84 | 96 | >100 | Active | Active
 | 44 |  | COc1ccc(CNc2nc(NCC(C)OC(=O)[C@@H](N)C(C)C)nc3c(NCc4ccc(OC)c(OC)c4)nc(NCC(C)OC(=O)Nc4ccccc4)nc23)cc1OC (some centres undefined) | 68 | 92 | >100 |  | 
Unstable | 7 |  | COc1ccc(CNc2nc(NCC(C)OC(=O)Nc3ccccc3)nc3c(NCc4ccc(OC)c(OC)c4)nc(NCC(C)OC(=O)CCC(=O)O)nc23)cc1OC (centres undefined) | 75 | 94 | >100 |  | 
Stable | 67 |  | COc1ccc(CNc2nc(NCC(C)OC(=O)Nc3ccc(C(F)(F)F)cc3)nc3c(NCc4ccc(OC)c(OC)c4)nc(NCC(C)O)nc23)cc1OC (centres undefined) | 75 | 93 | >100 | Active | Active
Stable | 8 |  | COc1ccc(CNc2nc(NCC(C)OC(=O)Nc3ccccc3)nc3c(NCc4ccc(OC)c(OC)c4)nc(NCC(C)O)nc23)cc1OC (centres undefined) | 81 | 97 | >100 | Active | Active
Stable |  |  | COc1ccc(CNc2nc(NCC(C)OC(=O)Nc3ccccc3)nc3c(NCc4ccc(OC)c(OC)c4)nc(NCC(C)OC(=O)Nc4ccccc4)nc23)cc1OC (centres undefined) |  |  |  |  | 
Stable |  |  | COc1ccc(CNc2nc(NCC(C)OC(=O)Nc3ccc([N+](=O)[O-])cc3)nc3c(NCc4ccc(OC)c(OC)c4)nc(NCC(C)OC(=O)Nc4ccc([N+](=O)[O-])cc4)nc23)cc1OC (centres undefined) |  |  |  | inactive | 
Stable |  |  | COc1ccc(CNc2nc(NCC(C)OC(=O)Nc3ccc(C(F)(F)F)cc3)nc3c(NCc4ccc(OC)c(OC)c4)nc(NCC(C)OC(=O)Nc4ccc(C(F)(F)F)cc4)nc23)cc1OC (centres undefined) |  |  |  | inactive | 
Stable |  |  | COc1ccc(NC(=O)OC(C)CNc2nc(NCc3ccc(OC)c(OC)c3)c3nc(NCC(C)OC(=O)Nc4ccc(OC)cc4)nc(NCc4ccc(OC)c(OC)c4)c3n2)cc1 (centres undefined) |  |  |  |  | 
Unstable | 218 |  | COc1ccc(CNc2nc(NCC(C)OP(=O)(O)O)nc3c(NCc4ccc(OC)c(OC)c4)nc(NCC(C)OC(=O)Nc4ccccc4)nc23)cc1OC (centres undefined) | 53 | 75 |  |  | 
